# Measurements taken from ChEMBL document CHEMBL1125265, “FTIR spectral study of intramolecular hydrogen bonding in thromboxane A2 receptor antagonist S-145 and related compounds. 3. Conformation and activity of S-145 analogues” (J Med Chem, 1991).
# Columns and labels:
# Format in all cases: functional
# [1] = species: Oryctolagus cuniculus; experiment: In vitro inhibitory concentration measured against U-46,619 (1 uM) induced aggregation of washed platelets (WP) in rabbit; N-Negative
# [2] = species: Rattus norvegicus; experiment: In vitro inhibitory concentration measured against U-46,619 (30 nM) induced contraction for rat aorta
# [3] = species: Rattus norvegicus; experiment: In vitro inhibitory concentration measured against collagen ([…]) induced aggregation of washed platelets (WP) in rat
# Procedure, shortened: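 Rat washed platelets; aggregation triggered with collagen at 4 µg/mL; inhibitory concentration reported as IC50, following a procedure from earlier work.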
# [4] = species: Oryctolagus cuniculus; experiment: In vitro inhibitory concentration measured against U-46,619 (1 uM) induced aggregation of washed platelets (WP) in rabbit
SMILES,IC50 [1],IC50 [2],IC50 [3],IC50 [4]
CCCCCCC(O)CCCCCCCCCCC(=O)O (configuration not stated),Negative,–,–,–
O=C(O)CCCCCNS(=O)(=O)c1ccccc1,Negative,> 140 µM,> 14.5 µM,–
O=C(O)CCCCCCCCCCNS(=O)(=O)c1ccccc1,–,4.6 µM,4.35 µM,10 µM
O=C(O)CCCCCCCCNS(=O)(=O)c1ccccc1,–,1.6 µM,0.41 µM,0.4 µM
O=C(O)CCCCCCCCCCCO,Negative,–,–,–
O=C(O)CCCCCCNS(=O)(=O)c1ccccc1,–,55.3 µM,11.6 µM,> 10 µM
O=C(O)CCCCNS(=O)(=O)c1ccccc1,Negative,> 140 µM,> 14.5 µM,–
O=C(O)CCC/C=C\C[C@@H]1C(NS(=O)(=O)c2ccccc2)C2CC[C@@H]1C2 (some centres not stated),–,0.0014 µM,0.0029 µM,0.006 µM
O=C(O)CCCNS(=O)(=O)c1ccccc1,Negative,> 140 µM,> 14.5 µM,–
O=C(O)CCCCCCCCCCCNS(=O)(=O)c1ccccc1,–,6.4 µM,3.48 µM,> 10 µM
O=C(O)CCC/C=C\CCCNS(=O)(=O)c1ccccc1,–,–,0.041 µM,0.048 µM
O=C(O)CCCCCCCNS(=O)(=O)c1ccccc1,–,2.8 µM,0.29 µM,0.7 µM
O=C(O)COc1ccc(CCNS(=O)(=O)c2ccccc2)cc1 [SULOTROBAN],–,–,–,0.3 µM
